Test results taken from ChEMBL document CHEMBL2040816, “Design, synthesis, and structure-activity relationship studies of novel millepachine derivatives as potent antiproliferative agents” (Eur J Med Chem, 2012).
The source made the active and inactive calls. The calls are words filed in the database; no cut-off is given here.

Assays:
HepG2 [1] = assay: Cell cycle arrest in human HepG2 cells assessed as accumulation at G2/M phase at 1.25 uM after 8 hrs by propidium iodide staining-based flow cytometric analysis (reference value: 17.72%); assay type: functional
HepG2 [2] = assay: Cell cycle arrest in human HepG2 cells assessed as accumulation at G1 phase at 1.25 uM after 8 hrs by propidium iodide staining-based flow cytometric analysis (reference value: 49.86%); assay type: functional
HepG2 [3] = assay: Cell cycle arrest in human HepG2 cells assessed as accumulation at 5 uM after 8 hrs by propidium iodide staining-based flow cytometric analysis (reference value: 17.72%)
HepG2 [4] = assay: Cell cycle arrest in human HepG2 cells assessed as accumulation at S phase at 1.25 uM after 8 hrs by propidium iodide staining-based flow cytometric analysis (reference value: 32.43%); assay type: functional
HepG2 [5] = assay: Cell cycle arrest in human HepG2 cells assessed as accumulation at G2/M phase at 5 uM after 8 hrs by propidium iodide staining-based flow cytometric analysis (reference value: […])
A549 = assay: Antitumor activity against human A549 cells xenografted in BALB/c mouse assessed as tumor growth inhibition at 20 mg/kg, iv administered at intervals of 2 days for 18 days relative to control; assay type: functional; settings: read-out: GI
How it was run: (§1)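 Nude mice received 1 × 10⁷ A549 cells in 0.1 mL DMEM subcutaneously in the right gluteal region. At 100 mm³ tumour volume, 24 mice were randomised into four groups (n = 6). Test groups got 20 mg/kg in 0.2 mL physiological saline by tail vein every 2 days for 18 days. Vehicle control got saline; cisplatin 5 mg/kg weekly served as positive control. Tumour growth and body weight tracked; two-sided Student's t test.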

HT-29 = assay: Antiproliferative activity against human HT-29 cells after 24 hrs by MTT assay; assay type: functional, cell-based; settings: HT-29, 24 h
How it was run: (§2)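 MTT assay. 1 × 10⁴ cells per well were plated and incubated 24 h before dye was added (20 µL of 5 mg/mL MTT in PBS per well), then incubated until a purple precipitate formed. Precipitate dissolved in 150 µL DMSO after medium removal, then absorbance read.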

HepG2 [6] = assay: Antiproliferative activity against human HepG2 cells after 24 hrs by MTT assay; assay type: functional, cell-based; settings: HepG2, 24 h; how it was run: as §2
HepG2 [7] = assay: Inhibition of alpha-tubulin in human HepG2 cells assessed as decrease in microtubule formation at 1 uM after 24 hrs by DAPI staining-based immunofluorescence analysis; assay type: cell-based
HepG2 [8] = assay: Cell cycle arrest in human HepG2 cells assessed as accumulation at G1 phase at 5 uM after 8 hrs by propidium iodide staining-based flow cytometric analysis (reference value: 49.86%); assay type: functional
HepG2 [9] = assay: Cell cycle arrest in human HepG2 cells assessed as accumulation at G2/M phase at 2.5 uM after 8 hrs by propidium iodide staining-based flow cytometric analysis (reference value: 17.72%); assay type: functional
HepG2 [10] = assay: Inhibition of alpha-tubulin in human HepG2 cells assessed as decrease in spindle formation at 1 uM after 24 hrs by DAPI staining-based immunofluorescence analysis; assay type: cell-based
HCT-116 = assay: Antiproliferative activity against human HCT116 cells after 24 hrs by MTT assay; assay type: functional, cell-based; settings: HCT-116, 24 h; how it was run: as §2
SK-OV-3 = assay: Antiproliferative activity against human SKOV3 cells after 24 hrs by MTT assay; assay type: functional, cell-based; settings: SK-OV-3, 24 h; how it was run: as §2
HepG2 [11] = assay: Cell cycle arrest in human HepG2 cells assessed as accumulation at S phase at 2.5 uM after 8 hrs by propidium iodide staining-based flow cytometric analysis (reference value: 32.43%); assay type: functional
Mus musculus = assay: Toxicity in BALB/c mouse bearing human A549 cells assessed as decrease in body weight at 20 mg/kg, iv administered at intervals of 2 days for 18 days; assay type: organism-based; design: dose 20 mg/kg, route intravenous; settings: in vivo; how it was run: as §1
K562 = assay: Antiproliferative activity against human K562 cells after 24 hrs by MTT assay; assay type: functional, cell-based; settings: K562, 24 h; how it was run: as §2
SW-620 = assay: Antiproliferative activity against human SW620 cells after 24 hrs by MTT assay; assay type: functional, cell-based; settings: SW-620, 24 h; how it was run: as §2
HepG2 [12] = assay: Cell cycle arrest in human HepG2 cells assessed as accumulation at G1 phase at 2.5 uM after 8 hrs by propidium iodide staining-based flow cytometric analysis (reference value: 49.86%); assay type: functional

SMILES | Activity (HepG2 [1]) [%] | Activity (HepG2 [2]) [%] | Activity (HepG2 [3]) [%] | Activity (HepG2 [4]) [%] | Activity (HepG2 [5]) [%] | inhibition in vivo at 20 mg/kg (A549) [%] | IC50 (HT-29) [nM] | IC50 (HepG2 [6]) [nM] | inhibition (HepG2 [7]) | Activity (HepG2 [8]) [%] | Activity (HepG2 [9]) [%] | inhibition (HepG2 [10]) | IC50 (HCT-116) [nM] | IC50 (SK-OV-3) [nM] | Activity (HepG2 [11]) [%] | Activity (Mus musculus) | IC50 (K562) [nM] | IC50 (SW-620) [nM] | Activity (HepG2 [12]) [%]
CCN(CC)c1ccc(/C=C/C(=O)c2ccc(OC)c3c2OC(C)(C)C=C3)cc1 | 42.55 | 40.67 | 9.99 | 16.77 | 90.01 | 84.1 | 550 | 590 | Active | 0 | 78.35 | Active | 620 | 610 | 17.17 | Non-toxic | 790 | 670 | 4.49
COc1ccc(/C=C/C(=O)c2ccc(OC)c3c2OC(C)(C)C=C3)cc1 [MILLEPACHINE] | 69.31 | 10.34 | 91.65 | 20.35 | 7.68 | 69.4 | 3290 | 1510 | Active | 0.66 | 79.65 | Active | 4660 | 2360 | 17.71 | Non-toxic | 4560 | 760 | 2.64
